Reference: ChEMBL document CHEMBL3414565, “Discovery of novel AHLs as potent antiproliferative agents” (Eur J Med Chem, 2015)

Tests used:
MCF7 [1] = test: Induction of apoptosis in human MCF7 cells assessed as early apoptotic cells at 2 uM after 24 hrs by annexin V-FITC/propidium iodide staining-based flow cytometry (reference value: 4.5%); assay type: functional
In short: (§1)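 MCF-7 cells were plated at 5.0 × 10^6 cells/mL and held 12 or 24 h at 37 °C. Exponentially growing cells then received complete medium (blank) or compound at 0, 2, 4 or 8 for 12 or 24 h. Harvested cells were stained with Annexin V-FITC/PI and analysed by flow cytometry. Quadrants were scored as live, early apoptotic (annexin+/PI−), late apoptotic (double positive) and damaged (PI+ only).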

MCF7 [2] = test: Induction of apoptosis in human MCF7 cells assessed as necrotic cells at 2 uM after 24 hrs by annexin V-FITC/propidium iodide staining-based flow cytometry (reference value: 6.2%); assay type: functional; in short: as §1
MCF7 [3] = test: Induction of apoptosis in human MCF7 cells assessed as viable cells at 2 uM after 24 hrs by annexin V-FITC/propidium iodide staining-based flow cytometry (reference value: 87.1%); assay type: functional; settings: MCF7, 24 h, read-out: Activity; in short: as §1
MCF7 [4] = test: Induction of apoptosis in human MCF7 cells assessed as early apoptotic cells at 4 uM after 24 hrs by annexin V-FITC/propidium iodide staining-based flow cytometry (reference value: 4.5%); assay type: functional; in short: as §1
MCF7 [5] = test: Induction of apoptosis in human MCF7 cells assessed as necrotic cells at 4 uM after 24 hrs by annexin V-FITC/propidium iodide staining-based flow cytometry (reference value: 6.2%); assay type: functional; in short: as §1
MCF7 [6] = test: Induction of apoptosis in human MCF7 cells assessed as viable cells at 4 uM after 24 hrs by annexin V-FITC/propidium iodide staining-based flow cytometry (reference value: 87.1%); assay type: functional; settings: MCF7, 24 h, read-out: Activity; in short: as §1
MCF7 [7] = test: Induction of apoptosis in human MCF7 cells assessed as early apoptotic cells at 8 uM after 24 hrs by annexin V-FITC/propidium iodide staining-based flow cytometry (reference value: 4.5%); assay type: functional; in short: as §1
MCF7 [8] = test: Induction of apoptosis in human MCF7 cells at 2 to 8 uM by annexin V-FITC/propidium iodide staining-based flow cytometry; assay type: functional, cell-based; settings: TDE = time-dependent effect
MCF7 [9] = test: Cell cycle arrest in human MCF7 cells assessed as accumulation at S phase at 4 uM after 12 hrs by propidium iodide staining-based flow cytometry (reference value: 26.65%); assay type: functional
MCF7 [10] = test: Cell cycle arrest in human MCF7 cells assessed as accumulation at G1/G0 phase at 8 uM after 12 hrs by propidium iodide staining-based flow cytometry (reference value: 60.51%); assay type: functional
MCF7 [11] = test: Cell cycle arrest in human MCF7 cells assessed as accumulation at G1/G0 phase at 4 uM after 24 hrs by propidium iodide staining-based flow cytometry (reference value: 46.77%); assay type: functional
MCF7 [12] = test: Cell cycle arrest in human MCF7 cells assessed as accumulation at S phase at 4 uM after 24 hrs by propidium iodide staining-based flow cytometry (reference value: 40.08%); assay type: functional
MCF7 [13] = test: Cell cycle arrest in human MCF7 cells assessed as accumulation at G2/M phase after 12 to 24 hrs by propidium iodide staining-based flow cytometry; assay type: functional
MGC-803 = test: Cytotoxicity against human MGC803 cells after 72 hrs by MTT assay; assay type: functional, cell-based; settings: MGC-803, 72 h
In short: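 Cells were grown in RPMI1640 and seeded at 5 × 10^3 cells/well, then left 24 h at 37 °C. Medium was replaced with fresh medium holding a range of compound concentrations, from 10 mM DMSO stocks with final DMSO at most 0.1%. Exposure lasted 72 h. MTT (5 mg/mL) was added for 4 h at 37 °C, formazan was dissolved in DMSO and A570 was read. IC50 came from dose-response curves as mean ± SD of three independent experiments.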

MCF7 [14] = test: Induction of apoptosis in human MCF7 cells assessed as early apoptotic cells at 2 uM after 12 hrs by annexin V-FITC/propidium iodide staining-based flow cytometry (reference value: 7.2%); assay type: functional; in short: as §1
MCF7 [15] = test: Induction of apoptosis in human MCF7 cells assessed as late apoptotic cells at 2 uM after 12 hrs by annexin V-FITC/propidium iodide staining-based flow cytometry (reference value: 2.7%); assay type: functional; in short: as §1
MCF7 [16] = test: Induction of apoptosis in human MCF7 cells assessed as necrotic cells at 2 uM after 12 hrs by annexin V-FITC/propidium iodide staining-based flow cytometry (reference value: 4.7%); assay type: functional; in short: as §1
MCF7 [17] = test: Induction of apoptosis in human MCF7 cells assessed as necrotic cells at 4 uM after 12 hrs by annexin V-FITC/propidium iodide staining-based flow cytometry (reference value: 4.7%); assay type: functional; in short: as §1
MCF7 [18] = test: Induction of apoptosis in human MCF7 cells assessed as early apoptotic cells at 8 uM after 12 hrs by annexin V-FITC/propidium iodide staining-based flow cytometry (reference value: 7.2%); assay type: functional; in short: as §1

With `O=C(CSC(=S)N[C@H]1CCOC1=O)Nc1ccc(C(=O)/C=C/c2ccccc2Cl)cc1` the Activity (MCF7 [1]) was 16.4%, the Activity (MCF7 [2]) was 5.7% and the viability at 2 µM (MCF7 [3]) was 75.8%. For the same compound, the Activity (MCF7 [4]) was 23.6%, the Activity (MCF7 [5]) was 4.1% and the viability at 4 µM (MCF7 [6]) was 69.3%. The Activity (MCF7 [7]) was 43.2%, the Activity (MCF7 [8]) was “tde” and the Activity (MCF7 [9]) was 24.4%. It also gave an Activity (MCF7 [10]) of 46.48%, an Activity (MCF7 [11]) of 39.43% and an Activity (MCF7 [12]) of 20.43%. The Activity (MCF7 [13]) was “Dose-dependent effect”, the IC50 (MGC-803) was 12.3 µM and the Activity (MCF7 [14]) was 11.4%. It also gave an Activity (MCF7 [15]) of 1.7%, an Activity (MCF7 [16]) of 4.9% and an Activity (MCF7 [17]) of 5.6%. It also gave an Activity (MCF7 [18]) of 19%.
